Source: ChEMBL document CHEMBL1130288, “(3R)-N-(1-(tert-butylcarbonylmethyl)-2,3-dihydro-2-oxo-5-(2-pyridyl)-1H-1,4-benzodiazepin-3-yl)-N'-(3-(methylamino)phenyl)urea (YF476): a potent and orally active gastrin/CCK-B antagonist” (J Med Chem, 1997)

Experiments:
Rattus norvegicus [1] = assay: Inhibition of pentagastrin-induced gastric acid secretion in anathesized rats at 0.1 uM/Kg upon intravenous administration; type: functional, Stomach
Summary of the method: (§1)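 Anesthetized rats, pylorus-ligated with duodenal cannula. Stomach perfused with saline (pH 7.0) at 3 mL/min. Acid output by continuous pH-stat titration with 25 mM NaOH to pH 7.0, per 10 min. Pentagastrin infused iv via femoral vein. Compound in polyethylene glycol 300 given iv 1 h after pentagastrin start. ED50 is the dose reducing acid to 50% of maximum.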

[2] = target: T1, Cholecystokinin receptor type A (Rattus norvegicus, UniProt P30551); assay: Inhibitory concentration against radioligand [3 H]L-364,718 binding to gastrin/Cholecystokinin type A receptor from rat pancreas
T1 sequence (P30551 whole entry): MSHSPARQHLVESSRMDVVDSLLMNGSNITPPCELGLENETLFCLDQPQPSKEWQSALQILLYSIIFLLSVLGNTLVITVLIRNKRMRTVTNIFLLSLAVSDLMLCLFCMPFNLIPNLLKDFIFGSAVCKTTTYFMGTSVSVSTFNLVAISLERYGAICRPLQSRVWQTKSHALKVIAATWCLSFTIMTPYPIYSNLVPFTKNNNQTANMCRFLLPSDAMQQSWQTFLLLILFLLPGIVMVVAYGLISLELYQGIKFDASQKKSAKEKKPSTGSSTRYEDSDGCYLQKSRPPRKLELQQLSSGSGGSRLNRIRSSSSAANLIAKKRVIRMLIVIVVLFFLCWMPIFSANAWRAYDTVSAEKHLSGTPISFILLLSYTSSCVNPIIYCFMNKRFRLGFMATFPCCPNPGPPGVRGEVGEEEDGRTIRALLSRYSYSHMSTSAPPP
Summary of the method: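 Rat pancreas membranes in 50 mM Tris-HCl pH 7.7 containing BSA, MgCl2, bacitracin and DTT. Incubated 30 min at 37 °C with [3H]L-364,718 and compound (in DMSO). Filtration, scintillation counting. Nonspecific binding with […] L-364,718. IC50 is the concentration inhibiting specific binding by 50%.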

[3] = target: T2, Gastrin/cholecystokinin type B receptor (Rattus norvegicus, UniProt P30553); assay: Inhibitory concentration against radioligand [125I]CCK-8 binding to gastrin/Cholecystokinin type B receptor from rat brain
T2 sequence (P30553 whole entry): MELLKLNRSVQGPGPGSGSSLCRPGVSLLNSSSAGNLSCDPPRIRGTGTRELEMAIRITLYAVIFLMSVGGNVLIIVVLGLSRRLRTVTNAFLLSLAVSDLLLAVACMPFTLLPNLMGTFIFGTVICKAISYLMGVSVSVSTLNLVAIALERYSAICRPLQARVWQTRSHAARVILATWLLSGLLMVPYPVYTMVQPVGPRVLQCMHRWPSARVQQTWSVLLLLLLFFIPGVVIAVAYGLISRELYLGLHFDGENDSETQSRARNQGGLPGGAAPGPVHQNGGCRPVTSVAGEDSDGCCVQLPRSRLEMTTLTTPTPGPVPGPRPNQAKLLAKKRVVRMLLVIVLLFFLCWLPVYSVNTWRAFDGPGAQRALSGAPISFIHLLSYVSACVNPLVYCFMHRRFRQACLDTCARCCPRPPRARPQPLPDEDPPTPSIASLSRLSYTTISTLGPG
Summary of the method: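 SD rat whole-brain membranes prepared by sucrose homogenisation, differential centrifugation and Triton X-100 wash. Incubated 120 min at 25 °C with [125I]BH-CCK-8 and compound (in DMSO) in 10 mM HEPES pH 6.5 with NaCl, MgCl2, EDTA, bacitracin. Filtration, γ-counting. Nonspecific binding with […] CCK-8. IC50 is the concentration giving 50% inhibition of specific binding.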

[4] = target: Cholecystokinin receptor (Rattus norvegicus) (UniProt P30551+P30553); assay: Ratio of inhibitory concentration; CCK-A receptor to CCK-B receptor; type: protein assay
Canis familiaris [5] = assay: Compound at an peroral dose of 1 umol/kg was tested for the inhibition of pentagastrin-induced gastric acid secretion in heidenhain pouch dogs; type: functional; details: Canis lupus familiaris, Stomach, po
Summary of the method: (§2)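 Male beagle dogs with Heidenhain pouch, food withheld 18 h (water free). Pentagastrin 8 µmol/kg/h infused via femoral vein from 3 h before until 6 h after oral dosing. Gastric juice collected every 15 min; acidity by automatic titration with 0.05 N NaOH to pH 7.0. Inhibition relative to values just before dosing.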

Rattus norvegicus [6] = assay: Inhibition of pentagastrin-induced gastric acid secretion in anathesized rats upon intravenous administration; type: functional; details: Stomach; summary of the method: as §1
Canis familiaris [7] = assay: Compound at an peroral dose of 3 uM/Kg was tested for the inhibition of pentagastrin-induced gastric acid secretion in heidenhain pouch dogs; type: functional, Canis lupus familiaris, Stomach; summary of the method: as §2
Canis familiaris [8] = assay: Concentration required to inhibit pentagastrin-induced gastric acid secretion in heidenhain pouch dogs upon intravenous administration; type: functional; details: Canis lupus familiaris, Stomach
Summary of the method: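 Male beagle dogs with Heidenhain pouch, fasted 18 h with water allowed. Pentagastrin infused at 8 µmol/kg/h through femoral vein. Compound dissolved in DMF and given iv 3 h after infusion start. Juice collected every 15 min, volume measured, acidity titrated with 0.05 N NaOH to pH 7.0.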

Canis familiaris [9] = assay: Concentration required to inhibit pentagastrin-induced gastric acid secretion in heidenhain pouch dogs upon peroral administration; type: functional; details: Canis lupus familiaris, Stomach, po; summary of the method: as §2
Rattus norvegicus [10] = assay: Inhibition of pentagastrin-induced gastric acid secretion in Dawley rats following intravenous administration; type: functional; details: Stomach; summary of the method: as §1
Canis familiaris [11] = assay: Compound at an peroral dose of 0.03 uM/Kg was tested for the inhibition of pentagastrin-induced gastric acid secretion in heidenhain pouch dogs; type: functional, Canis lupus familiaris, Stomach; summary of the method: as §2
Canis familiaris [12] = assay: Compound at an peroral dose of 0.1 uM/Kg was tested for the inhibition of pentagastrin-induced gastric acid secretion in heidenhain pouch dogs; type: functional, Canis lupus familiaris, Stomach; summary of the method: as §2
Rattus norvegicus [13] = assay: Inhibition of pentagastrin-induced gastric acid secretion in anathesized rats at 0.03 uM/Kg upon intravenous administration; type: functional, Stomach; summary of the method: as §1
Canis familiaris [14] = assay: Compound at an peroral dose of 0.3 uM/Kg was tested for the inhibition of pentagastrin-induced gastric acid secretion in heidenhain pouch dogs; type: functional, Canis lupus familiaris, Stomach; summary of the method: as §2

Compound | Inhibition (Rattus norvegicus [1]) | IC50 [2] | IC50 [3] | Ratio [4] | further results
CCN(CC)c1cccc(NC(=O)N[C@@H]2N=C(c3ccccn3)c3ccccc3N(CC(=O)C(C)(C)C)C2=O)c1 | 74% | 301 nM | 0.11 nM | 2740 | 
Cc1cccc(NC(=O)N[C@@H]2N=C(c3ccccc3)c3ccccc3N(CC(=O)c3ccccc3C)C2=O)c1 |  |  |  | 1330 | inhibition in vivo at 1 µmol/kg (Canis familiaris [5]): 26%; ED50 (Rattus norvegicus [6]): 0.0083 µmol/kg; Inhibition (Canis familiaris [7]): 72%; ED50 (Canis familiaris [8]): 0.026 µmol/kg; ED50 (Canis familiaris [9]): 1.9 µmol/kg
CN(C)c1cccc(NC(=O)N[C@@H]2N=C(c3ccccc3)c3ccccc3N(CC(=O)C(C)(C)C)C2=O)c1 | 65% | 89 nM | 0.21 nM | 423 | Inhibition (Canis familiaris [7]): 99%; ED50 (Rattus norvegicus [10]): 0.012 µmol/kg
CNc1cccc(NC(=O)N[C@@H]2N=C(c3ccccn3)c3ccccc3N(CC(=O)C(C)(C)C)C2=O)c1 [NETAZEPIDE] | 87% |  |  | 5020 | ED50 (Canis familiaris [8]): 0.018 µmol/kg; ED50 (Canis familiaris [9]): 0.021 µmol/kg; ED50 (Rattus norvegicus [10]): 0.008 µmol/kg; Inhibition (Canis familiaris [11]): 65%; Inhibition (Canis familiaris [12]): 100%
CC(C)(C)C(=O)CN1C(=O)[C@H](NC(=O)Nc2cccc(N)c2)N=C(c2ccccc2)c2ccccc21 | 75% |  |  | 1910 | 
CCN(CC)c1cccc(NC(=O)N[C@@H]2N=C(c3ccccc3)c3ccccc3N(CC(=O)C(C)(C)C)C2=O)c1 | 82% | 558 nM | 0.14 nM | 3990 | 
CNc1cccc(NC(=O)N[C@@H]2N=C(c3ccccc3)c3ccccc3N(CC(=O)C(C)(C)C)C2=O)c1 | 80% |  |  | 1090 | 
CC(C)(C)C(=O)CN1C(=O)[C@H](NC(=O)Nc2cccc(N3CCCCC3)c2)N=C(c2ccccn2)c2ccccc21 | 55% | 944 nM | 0.84 nM | 1120 | 
CN(C)c1cccc(NC(=O)N[C@H]2N=C(c3ccccn3)c3ccccc3N(CC(=O)C(C)(C)C)C2=O)c1 |  | 572 nM | 1.26 nM | 454 | 
CN(C)c1cccc(NC(=O)N[C@@H]2N=C(c3ccccn3)c3ccccc3N(CC(=O)C(C)(C)C)C2=O)c1 |  |  |  | 565 | ED50 (Canis familiaris [8]): 0.014 µmol/kg; ED50 (Rattus norvegicus [10]): 0.011 µmol/kg; Inhibition (Canis familiaris [11]): 77%; Inhibition (Rattus norvegicus [13]): 65%; Inhibition (Canis familiaris [12]): 98%
CC(C)(C)C(=O)CN1C(=O)C(NC(=O)Nc2cccc(C#N)c2)N=C(c2ccccc2)c2ccccc21 (configuration not stated) | 65% | 700 nM | 1.29 nM | 542 | 
Cc1cccc(NC(=O)N[C@@H]2N=C(c3ccccn3)c3ccccc3N(CC(=O)C(C)(C)C)C2=O)c1 | 78% | 470 nM |  | 1070 | Inhibition (Canis familiaris [7]): 97%; Inhibition (Canis familiaris [14]): 7%
Cc1cccc(NC(=O)N[C@@H]2N=C(c3ccccc3)c3ccccc3N(CC(=O)C(C)(C)C)C2=O)c1 |  | 111 nM | 0.52 nM | 213 | Inhibition (Canis familiaris [7]): 53%; Inhibition (Rattus norvegicus [13]): 77%
CC(C)(C)C(=O)CN1C(=O)[C@H](NC(=O)Nc2cccc(N3CCCC3)c2)N=C(c2ccccn2)c2ccccc21 | 75% | 253 nM | 0.11 nM | 2300 | 
CC(C)(C)C(=O)CN1C(=O)C(NC(=O)Nc2cccc(NC=O)c2)N=C(c2ccccc2)c2ccccc21 (configuration not stated) | 74% | 561 nM | 0.59 nM | 951 | 
CC(C)(C)C(=O)CN1C(=O)C(NC(=O)Nc2cccc(C(=O)O)c2)N=C(c2ccccc2)c2ccccc21 (configuration not stated) | 56% | 2060 nM | 3.29 nM | 626 | 
CC(C)(C)C(=O)CN1C(=O)[C@H](NC(=O)Nc2cccc(N3CCCC3)c2)N=C(c2ccccc2)c2ccccc21 | 79% | 157 nM | 0.17 nM | 923 | 
CC(C)(C)C(=O)CN1C(=O)[C@H](NC(=O)Nc2cccc(N)c2)N=C(c2ccccn2)c2ccccc21 | 62% | 1820 nM | 0.43 nM | 4230 | 
CC(C)(C)C(=O)CN1C(=O)C(NC(=O)Nc2cccc([N+](=O)[O-])c2)N=C(c2ccccc2)c2ccccc21 (configuration not stated) | 76% | 589 nM | 0.16 nM | 3680 | 
